Experimental findings from ChEMBL document CHEMBL2346527, “Kinase scaffold repurposing for neglected disease drug discovery: discovery of an efficacious, lapatinib-derived lead compound for trypanosomiasis” (J Med Chem, 2013) are described below.

The subject of series [1] is Trypanosoma brucei. As to the kind of experiment: Antitrypanosomal activity against bloodstream Trypanosoma brucei assessed as increase in 1K2N cells after 7 hrs by DAPI staining-based fluorescence microscopy. It counts as functional, organism-based. The procedure, abridged: (§1)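 After 7 h with or without drug, trypanosomes were stained with DAPI and imaged by single-cell fluorescence microscopy with DIC. Nuclei (N) and kinetoplasts (K) were counted per cell to give the distribution of organelle configurations.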

For series [2], the system named is Trypanosoma brucei. Briefly: Antitrypanosomal activity against bloodstream Trypanosoma brucei assessed as reduction in 1K1N cells after 7 hrs by DAPI staining-based fluorescence microscopy. The class given is functional, organism-based. The procedure, abridged: as §1
Series [3] relates to Trypanosoma brucei. As to the kind of experiment: Reduction of 2C to 4C equivalents of DNA in bloodstream Trypanosoma brucei after 7 hrs by DAPI staining-based fluorescence microscopy (reference value: 40 %). On the set-up: scale not given: the % may be the effect or the level left. It counts as functional.
Series [4] relates to Trypanosoma brucei. Briefly: Antitrypanosomal activity against bloodstream Trypanosoma brucei assessed as increase in 4C equivalents of DNA after 7 hrs by DAPI staining-based fluorescence microscopy (reference value: 25 %). It counts as functional.
Series [5] relates to Trypanosoma brucei. As to the kind of experiment: Antitrypanosomal activity against bloodstream Trypanosoma brucei assessed as DNA profile alteration after 7 hrs by propidium iodide staining-based flow cytometry. It counts as functional, organism-based. The essentials:
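Trypanosomes were incubated 7 h with drug or without (control), then stained with propidium iodide. Flow cytometry analysed 10,000 events, and DNA content per cell (2C, 2C-4C, 4C populations) was quantified.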

The test system of series [6] is Trypanosoma brucei. As to the kind of experiment: Inhibition of transferrin receptor-mediated endocytosis in bloodstream Trypanosoma brucei at 8 uM after 7 hrs by flow cytometry.
Series [7] concerns Trypanosoma brucei brucei. Briefly: Antitrypanosomal activity against Trypanosoma brucei brucei CA427 infected in Swiss Webster mouse assessed as mouse mortality at 10 mg/kg, po bid by hemocytometer. The class given is functional, organism-based. On the set-up: dose 10 mg/kg. The procedure, abridged: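 Mice were infected with 10^4 T. brucei brucei CA427 cells. From 24 h post-infection, they were dosed orally at 10 mg/kg twice per day (20 mg/kg/day). Daily parasitemia and survival were followed against untreated control mice.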

Series [8] deals with Trypanosoma brucei brucei. As to the kind of experiment: Antitrypanosomal activity against Trypanosoma brucei brucei CA427 infected in Swiss Webster mouse assessed as mouse survival at 10 mg/kg, ip bid by hemocytometer (reference value: 5 days). Conditions: route intraperitoneal. The class given is functional.
The subject of series [9] is Trypanosoma brucei brucei. As to the kind of experiment: Antitrypanosomal activity against Trypanosoma brucei brucei CA427 infected in Swiss Webster mouse assessed as reduction in replication rate at 10 mg/kg, ip bid measured on day 3 by hemocytometer. It counts as functional, organism-based. Further details: dose 10 mg/kg. The procedure, abridged:
(§2)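 Mice were infected with 10^4 T. brucei brucei CA427 cells. From 24 h post-infection, they were dosed i.p. at 10 mg/kg twice per day (20 mg/kg/day). Blood parasitemia was measured each day against untreated control mice.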

Series [10] deals with Trypanosoma brucei brucei. As to the kind of experiment: Antitrypanosomal activity against Trypanosoma brucei brucei CA427 infected in Swiss Webster mouse assessed as delayed detection of trypanosomes in blood at 10 mg/kg, ip bid after 24 hrs by hemocytometer. The class given is functional, organism-based. Further details: dose 10 mg/kg. The procedure, abridged: as §2
The test system of series [11] is Mus musculus. Briefly: Toxicity in Swiss Webster mouse infected with Trypanosoma brucei brucei CA427at 40 mg/kg, po. It counts as organism-based. Further details: dose 40 mg/kg, route oral. The conditions noted are these: in vivo. The procedure, abridged:
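Infection used 10^4 T. brucei brucei CA427 cells per mouse. Beginning 24 h later, mice received 40 mg/kg once per day in a multi-day regimen. Blood was checked for parasites over 3 days against untreated infected controls, and drug-related toxicity was noted.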

Series [12] has as its system Brain. As to the kind of experiment: Drug uptake in BALB/c mouse brain at 40 mg/kg, po after 24 hrs. It counts as ADME, organism-based. On the set-up: dose 40 mg/kg, route oral. Conditions: in vivo. The essentials:
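Mice received a single oral dose of 40 mg/kg. Drug levels in plasma and brain tissue were measured over 24 hours.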

The test system of series [13] is Trypanosoma brucei brucei. Briefly: Antitrypanosomal activity against bloodstream form Trypanosoma brucei brucei Lister 427 after 48 hrs by hemocytometer. It counts as functional, organism-based. Conditions: Lister 427, 48 h. The procedure, abridged:
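Bloodstream Lister 427 cells were seeded at 2 × 10^3 cells/ml in HMI-9 medium and given drug from 200X DMSO stocks, with DMSO as control. Three independent experiments, each dose in duplicate (n = 6).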

Molecules are shown by their SMILES. Activity calls are given as the source filed them. No cut-off for these calls is given here.

Broadly, the EC50 is the concentration needed to bring the measured effect to its halfway point. Regarding `Fc1cccc(COc2ccc(Nc3ncnc4ccc(-c5cccc(N6CCOCC6)c5)cc34)cc2Cl)c1`, the result in [1], in series [2], in series [5], in series [9] and in series [10] was Active. For the same molecule, the Activity in series [3] was 25%; in series [4], 40%; in [11], “Toxic”. Moreover, the inhibition entry in [6] is “inactive”. Moreover, the result in series [7] was inactive. For the same molecule, the Survival in [8] turned out to be 9 days. Also, the Drug uptake in series [12] is given as 5%. The molecule further yielded an EC50 in series [13] of 42 nM.
